Screening data: PubChem, Johns Hopkins Ion Channel Center
KCNK9 block = inhibitors of human KCNK9 two-pore domain potassium channel; HEK293 KCNK9, FluxOR thallium flux fluorescence; stronger effect = lower value; 1.2% of 310,000 active; Q9NPC2; B-score at 10 µM;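 active means ratio B-score over 3 SD below the library mean, with starting fluorescence within 5 SD of its mean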;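 further: negative B-score means less thallium flux so channel inhibition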
hERG protect = hERG (human) protection from proarrhythmic block; CHO-hERG, FluxOR thallium flux, dofetilide IC70 present; activation (rescue from dofetilide block), less the hit threshold, % at 10 µM; 0.51% of 310,000 active;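 active means activation above the mean of controls blocked by dofetilide plus 5 SD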;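 further: thallium influx through hERG after potassium depolarization seen as dye fluorescence rise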
KCNK3 block = human KCNK3 channel inhibition, primary screen. B-score at 10 µM. CHO-KCNK3 thallium flux, FluxOR fluorescence; stronger effect = lower value. 0.84% of 340,000 active. O14649;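 active means B-score under library mean minus 4 SD, starting fluorescence ratio at most library mean plus 5 SD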;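 further: more negative B-score means stronger inhibition of thallium flux through KCNK3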
Kir21 block = inhibitors of mouse Kir2.1 inward-rectifier potassium channel. P35561. HEK293-Kir2.1, FluxOR thallium flux fluorescence; stronger effect = lower value. B-score at 10 µM. 0.85% of 310,000 active. AID 1672;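 active means fluorescence ratio B-score at or below minus 3 SD of library scores, with starting-brightness B-score within 2 SD, cut at about -4.2 in these data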;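 further: channel flux triggered by added potassium and thallium sulfate stimulus; B-score of peak minus minimum fluorescence over baseline after thallium stimulus; more negative B-score means stronger Kir2.1 block with less thallium influx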
Target sequence (P35561 whole entry, looked up): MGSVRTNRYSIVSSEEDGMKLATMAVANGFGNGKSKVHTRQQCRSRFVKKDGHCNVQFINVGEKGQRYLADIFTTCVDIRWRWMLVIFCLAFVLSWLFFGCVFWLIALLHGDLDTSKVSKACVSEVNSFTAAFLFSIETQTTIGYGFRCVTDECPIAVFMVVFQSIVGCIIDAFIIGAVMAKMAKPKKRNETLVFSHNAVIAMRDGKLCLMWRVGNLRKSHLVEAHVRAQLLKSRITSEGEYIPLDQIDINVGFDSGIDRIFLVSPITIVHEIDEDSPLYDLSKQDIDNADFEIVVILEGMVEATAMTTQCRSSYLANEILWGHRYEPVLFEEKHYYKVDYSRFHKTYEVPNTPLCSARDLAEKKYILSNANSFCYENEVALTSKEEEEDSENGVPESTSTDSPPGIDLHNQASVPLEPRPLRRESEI
KCNQ1 inh = inhibitors of human KCNQ1 potassium channel; B-score at 10 µM; P51787; AID 2642; CHO-K1 KCNQ1, FluxOR thallium flux fluorescence; stronger effect = higher value; 1.3% of 310,000 active;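 active means compounds whose thallium flux B-score, printed positive for inhibition, exceeds three library SD while starting fluorescence stays within three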;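 further: channel opened by potassium depolarization with thallium stimulus after 20 min compound exposure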
KCNQ1 act = human KCNQ1 channel potentiation or activation; 0.35% of 310,000 active; CHO-K1 KCNQ1, thallium flux FluxOR fluorescence; stronger effect = higher value; B-score at 10 µM;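 active means fluorescence ratio B-score, a plate-corrected score, at least three library SD, with initial intensity B-score within 5 SD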
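System: Stable KCNQ1 CHO-K1 line | Incubation: 90 min dye loading and 20 min compound exposure, both at room temperature | Measure: Ratio B score | Medium: Assay buffer for compound exposure, DMSO matched across wells | Compound dosing: Single-concentration screen | Probe or stimulus: K+/Tl+ depolarizing stimulus | Measured by: Kinetic FluxOR fluorescence, 10 s baseline plus 110 s post-stimulus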
Starred values were filed as active, the others as inactive; i = inactive; · = no result shown. Only some compounds are listed: those with a hit (about 3.7% of all), similar ones and a draw of the others.

SMILES	KCNK9 block	hERG protect	KCNK3 block	Kir21 block	KCNQ1 inh	KCNQ1 act
Cc1c(NC(=O)C(C)Oc2ccc(Br)cc2)c(=O)n(-c2ccccc2)n1C (stereo unspecified)	·	·	i	·	·	·
O=C(NCC1CCCO1)c1ccccc1-c1nc(-c2ccc(Cl)cc2)no1 (stereo unspecified)	i	-14.7	i	0.02	6*	i
CCOCCOCN(C#N)c1nc(OC)nc(N(C)C)n1	i	48.9*	i	-3.26	i	i
COc1cn(-c2ccccc2)nc1C(=O)Nc1ccc(C)cc1	i	-10.9	i	-0.12	i	i
Cn1c(N)c(C(=O)COC(=O)c2ccccc2C(=O)c2ccc(Cl)c([N+](=O)[O-])c2)c(=O)n(C)c1=O	·	·	i	·	·	·
Cc1cn2c(=O)c(C(=O)NCc3ccc4c(c3)OCO4)cnc2s1	i	-5.5	i	-1.42	i	i
CCCN(CC(=O)Nc1ccccc1Br)CC(=O)Nc1ccc(F)c(F)c1F	-7.01*	-7.8	i	-0.63	i	i
FC(F)C(F)(F)C(F)(F)C(F)(F)c1cc(-c2ccccc2)n[nH]1	-7.78*	-18.7	i	1.48	i	i
Cc1cccc(N2C(=O)CC(Sc3nc(C)c4c(n3)CCCC4)C2=O)c1 (stereo unspecified)	i	-9.7	i	-0.04	i	i
Cc1ccc(S(=O)(=O)N2CCCN(C(C)c3nc4ccccc4c(=O)[nH]3)CC2)cc1 (stereo unspecified)	·	·	i	·	·	·
COc1ccc(C(C(=O)NC2CCCCC2)N(C(=O)c2ccco2)c2ccccc2C(C)=O)cc1OC (stereo unspecified)	i	-6.7	i	-1.13	i	i
CCCCCCN[C@H]1CCC2C3CC=C4C[C@@H](O)CC[C@]4(C)C3CC[C@@]21C (stereo partly specified)	·	·	i	·	·	·
OCC1(Cc2ccc(Cl)cc2)CCN(Cc2ccc(F)c(F)c2)CC1	i	-8.9	i	-0.93	i	i
C=CCN(c1ccccc1OC)S(=O)(=O)c1cccc(C(=O)NCC(c2ccc(OC)cc2)N2CCCC2)c1 (stereo unspecified)	·	·	i	·	·	·
CC(C)(C)c1ccc(OCCCC(=O)NNC(=O)c2ccccc2O)cc1	i	-28.0	i	-0.01	8*	i
COc1ccccc1OCC(=O)NNC(=O)CSC(=S)N1CCCC1	·	·	i	·	·	·
COc1ccc(C(=O)NNC(=O)c2ccc(S(=O)(=O)N3CC(C)OC(C)C3)cc2)cc1 (stereo unspecified)	i	-6.7	i	1.25	7*	i
CCCCN1C(=O)C(=O)N(CC(=O)Nc2ccccc2C(=O)OCC)C1=O	i	-14.5	i	0.25	i	i
CC1(C)Cc2c(c(N3CCOCC3)nc3snc(N)c23)CO1	-7.01*	-19.9	i	-1.11	i	i
Cc1ccccc1NCC(=O)Nc1cc(S(=O)(=O)N2CCCCC2)ccc1C	·	·	i	·	·	·
CCCc1ccc(Oc2c(-c3ccc(O)c(C)c3O)n[nH]c2C)cc1	i	-17.4	i	-1.46	i	i
CCCNC(=O)COC(=O)c1cc(-c2ccc(OC)cc2)nc2ccccc12	i	-5.2	i	0.1	i	i
Cc1c(NC(=O)C(Sc2ccccc2)c2ccccc2)cccc1[N+](=O)[O-] (stereo unspecified)	i	-10.3	i	0.03	i	i
O=C(O)C1CCCN1S(=O)(=O)c1ccc(F)cc1 (stereo unspecified)	i	-2.6	i	-1.74	i	i
CCCC(=O)Nc1c(-c2cccc(C)c2)c(=O)c2ccccc2n1C	i	0.0	i	-2.52	i	i
SMILES	KCNK9 block	hERG protect	KCNK3 block	Kir21 block	KCNQ1 inh	KCNQ1 act
Cc1ccc2[nH]cc(CCNC(=O)c3cccs3)c2c1	i	-11.7	i	0	i	i
Cc1c(C(=O)Nc2ccccc2)cn2c(nc3ccccc32)c1C#N	i	-2.1	i	-0.07	i	i
Oc1cccc2c(NC(=S)Nc3ccc(SC(F)F)cc3)cccc12	i	-10.7	i	0.3	11*	i
CCOc1ccc(C(=O)CSc2nnc(C3CC3)n2C)cc1	i	6.4*	i	0.21	i	i
c1ccc(C2OC3c4cccc5cccc(c45)C3N2c2ccccc2)cc1 (stereo unspecified)	-7.88*	-13.0	i	1.35	i	i
C#CCN(C)Cc1ccccc1	i	-8.6	i	-0.1	i	i
COc1ccc(/C=C(\C#N)C(=O)c2c(C)[nH]c3ccccc23)cc1OC	i	-23.1	i	2.12	6*	i
COc1ccc2cc(C(C)C(=O)NC3CCC(O)CC3)ccc2c1 (stereo unspecified)	i	-11.7	i	0	i	i
CC(=O)Nc1cccc(C(=O)Nc2ccccc2N2CCOCC2)c1	i	-11.9	i	-2.48	i	i
CC(Sc1nnc2ccccn12)C(N)=O (stereo unspecified)	i	5.0*	i	-0.69	i	i
O=C(Nc1ccccc1C(F)(F)F)c1ccsc1	i	-5.7	i	-0.03	i	i
Cc1ccc(C(C[N+](=O)[O-])c2c(-c3ccccc3O)[nH][nH]c2=O)cc1 (stereo unspecified)	i	-7.5	i	-9.49*	i	i
COc1ccc(-c2nsc3c(N4CCCCC4)ncnc23)cc1	i	8.0*	i	-2.17	i	i
CCOC(=O)Cc1csc(NC(=S)NC(=O)c2ccc([N+](=O)[O-])cc2)n1	i	-8.8	i	1.81	i	i
COCc1c(C(=O)Nc2cccc(S(=O)(=O)N3CCCCC3)c2)oc2ccccc12	·	·	-9.3*	·	·	·
CC(C)(C)C(=O)NNC(=O)c1cc(C(C)(C)C)nn1Cc1ccccc1	i	-8.3	i	-0.14	i	i
COc1cc(OC)cc(C(=O)NNC(=O)C(=O)Nc2cc(OC)c(Cl)cc2OC)c1	i	51.4*	i	-1.22	i	32*
COC(=O)c1c(NC(=O)CCNCc2ccco2)sc2c1CCC2	i	-10.5	i	-8.09*	i	i
O=C(Nc1cc(-c2ccccc2)sc1C(=O)O)c1cccc(F)c1	i	-11.5	i	0.67	6*	i
COCCn1c(SCC(=O)NN2C(=O)NC(C)(c3ccccc3)C2=O)nnc1-c1ccncc1 (stereo unspecified)	·	·	i	·	·	·
O=C(Nc1ccc(Cl)c(Cl)c1)Nc1ccc(Br)cc1F	i	-28.6	i	-0.41	7*	i
C/C=C/c1ccc(OCCCCOc2c(OC)cccc2OC)c(OC)c1	i	-1.9	i	0.68	i	i
